Activity calls are given as the source filed them. No cut-off for these calls is given here.
What was measured:
[1] = biological target: T1, Proton-coupled folate transporter (Homo sapiens, UniProt Q96NT5); experiment: Inhibition of [3H]MTX uptake at human PCFT expressed in Chinese hamster R2/PCFT4 cells at pH 5.5 measured after 5 mins by Dixon plot analysis; assay type: cell-based
T1 sequence (Q96NT5 whole entry): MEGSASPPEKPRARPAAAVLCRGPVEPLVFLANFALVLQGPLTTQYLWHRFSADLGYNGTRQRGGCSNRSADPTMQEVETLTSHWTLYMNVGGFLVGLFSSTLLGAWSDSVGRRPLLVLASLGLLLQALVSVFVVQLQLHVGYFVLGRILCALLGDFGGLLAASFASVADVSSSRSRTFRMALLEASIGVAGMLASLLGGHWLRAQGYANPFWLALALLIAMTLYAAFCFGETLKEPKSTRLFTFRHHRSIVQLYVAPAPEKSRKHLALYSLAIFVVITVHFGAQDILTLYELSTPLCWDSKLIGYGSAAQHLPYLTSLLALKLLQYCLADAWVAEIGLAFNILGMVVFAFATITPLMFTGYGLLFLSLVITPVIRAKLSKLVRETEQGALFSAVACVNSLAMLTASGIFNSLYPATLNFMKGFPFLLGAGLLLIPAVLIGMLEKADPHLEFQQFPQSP

[2] = Toxicity in folate-deficient diet fed SCID mouse xenografted with human IGROV1 cells assessed as body weight loss at 96 and 150 mg/kg, iv administered […] post 2 days of tumor implantation measured after 48 hrs of last dosage; assay type: organism-based; settings: in vivo
Procedure, shortened: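 Female NCR SCID mice (11 weeks old, ~20 g) are fed a folate-deficient diet from 14 days before implant. IGROV1 fragments (30–60 mg) are trocar-implanted subcutaneously in both flanks, and mice are randomised at 5/group. Tail-vein dosing starts on day 2: 28 mg/kg/inj Q3dx5, or 96 or 150 mg/kg/inj Q3dx4. Vehicle is 5% ethanol, 1% Tween-80, 0.5% NaHCO3 in water at pH 6.5. Caliper tumor mass is (a×b²)/2, T/C is taken when controls reach 700–1200 mg, and weights are recorded daily.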

[3] = biological target: T2, Proton-coupled folate transporter (Homo sapiens) (UniProt Q96NT5); experiment: Inhibition of [3H]MTX uptake at human PCFT expressed in Chinese hamster R2/PCFT4 cells at 10 uM and pH 6.8 measured after 5 mins; assay type: cell-based
T2 sequence (whole entry): T1 sequence (Q96NT5 whole entry)

[4] = Cytotoxicity in RFC-null Chinese hamster R2 cells assessed as reduction in cell viability measured after 96 hrs by Cell-Titer Blue fluorescence analysis; assay type: cell-based; settings: Cricetulus griseus, R2, 96 h
[5] = Cytotoxicity in PCFT-null Chinese hamster R2 cells assessed as reduction in cell viability measured after 96 hrs by Cell-Titer Blue fluorescence analysis; assay type: cell-based; settings: Cricetulus griseus, R2, 96 h
IGROV-1 [6] = experiment: Antiproliferative activity against human IGROV1 cells expressing human FR-alpha/PCFT assessed as reduction in cell viability measured after 96 hrs in presence of folic acid by Cell-Titer Blue fluorescence analysis; assay type: functional, cell-based; settings: IGROV-1, 96 h
[7] = biological target: T2, Proton-coupled folate transporter (Homo sapiens); experiment: Inhibition of [3H]MTX uptake at human PCFT expressed in Chinese hamster R2/PCFT4 cells at 10 uM and pH 5.5 measured after 5 mins; assay type: cell-based
[8] = biological target: Folate receptor alpha (Homo sapiens) (UniProt P15328); experiment: Displacement of [3H]folic acid from human FR-alpha receptor expressed in Chinese hamster RT16 cells measured after 15 mins relative to folic acid; assay type: cell-based; set-up: concentration or dose not given beside the values
Chain of Folate receptor alpha (Homo sapiens) (P15328 25-234 limits assumed): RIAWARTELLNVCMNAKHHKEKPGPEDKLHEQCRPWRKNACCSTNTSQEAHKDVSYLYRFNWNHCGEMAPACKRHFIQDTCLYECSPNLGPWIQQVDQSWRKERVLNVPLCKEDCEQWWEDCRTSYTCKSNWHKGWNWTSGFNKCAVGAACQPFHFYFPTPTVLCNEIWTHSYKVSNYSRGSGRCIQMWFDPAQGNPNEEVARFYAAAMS

IGROV-1 [9] = experiment: Antitumor activity against human IGROV1 cells xenografted into folate-deficient diet fed SCID mouse assessed as tumor cell kill at 150 mg/kg, iv administered […] post 2 days of tumor implantation measured on day 20; assay type: functional
[10] = biological target: GAR transformylase/AICAR transformylase (Homo sapiens) (UniProt P31939+P22102); experiment: Inhibition of GARFTase/AICARFTase in human KB cells expressing RFC/FR-alpha/PCFT assessed as cell growth inhibition measured after 96 hrs in presence of 60 uM adenosine by Cell-Titer Blue fluorescence analysis; assay type: cell-based
Chain of GAR transformylase/AICAR transformylase (Homo sapiens) (P31939 whole entry, looked up, one chain of several): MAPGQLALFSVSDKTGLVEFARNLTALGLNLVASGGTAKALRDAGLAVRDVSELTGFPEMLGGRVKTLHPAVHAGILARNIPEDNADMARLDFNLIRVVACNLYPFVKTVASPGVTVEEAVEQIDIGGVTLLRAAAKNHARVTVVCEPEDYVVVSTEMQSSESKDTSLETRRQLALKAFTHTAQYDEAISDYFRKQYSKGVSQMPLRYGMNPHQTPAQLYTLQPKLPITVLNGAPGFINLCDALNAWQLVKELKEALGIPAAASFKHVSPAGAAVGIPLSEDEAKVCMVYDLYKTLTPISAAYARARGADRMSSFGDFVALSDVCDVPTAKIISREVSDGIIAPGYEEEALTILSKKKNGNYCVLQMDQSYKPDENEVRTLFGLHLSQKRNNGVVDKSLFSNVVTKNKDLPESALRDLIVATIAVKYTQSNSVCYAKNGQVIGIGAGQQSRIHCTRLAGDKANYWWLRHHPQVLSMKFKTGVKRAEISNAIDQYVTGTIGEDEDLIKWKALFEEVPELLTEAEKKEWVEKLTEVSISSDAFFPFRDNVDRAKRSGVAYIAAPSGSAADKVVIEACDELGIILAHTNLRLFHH

[11] = biological target: Bifunctional purine biosynthesis protein ATIC (Homo sapiens) (UniProt P31939); experiment: Inhibition of AICARFTase in human KB cells expressing RFC/FR-alpha/PCFT assessed as cell growth inhibition measured after 96 hrs in presence of 320 uM AICA by Cell-Titer Blue fluorescence analysis; assay type: cell-based
Chain of Bifunctional purine biosynthesis protein ATIC (Homo sapiens) (P31939 whole entry, looked up): as the sequence (P31939 whole entry, looked up, one chain of several) above

KB = experiment: Antiproliferative activity against human KB cells expressing human RFC/FR-alpha/PCFT assessed as reduction in cell viability measured after 96 hrs in presence of folic acid by Cell-Titer Blue fluorescence analysis; assay type: functional, cell-based
IGROV-1 [12] = experiment: Antiproliferative activity against human IGROV1 cells expressing human FR-alpha/PCFT assessed as reduction in cell viability measured after 96 hrs by Cell-Titer Blue fluorescence analysis; assay type: functional, cell-based; settings: IGROV-1, 96 h
[13] = biological target: T3, Trifunctional purine biosynthetic protein adenosine-3 (Homo sapiens, UniProt P22102); experiment: Inhibition of GARFTase in human KB cells expressing RFC/FR-alpha/PCFT assessed as decrease in incorporation of [14C(U)]-glycine into [14C]formyl GAR incubated for 1 hr followed by addition of [14C(U)]-glycine measured after 16 hrs in presence of azaserine; assay type: cell-based
T3 sequence (P22102 whole entry): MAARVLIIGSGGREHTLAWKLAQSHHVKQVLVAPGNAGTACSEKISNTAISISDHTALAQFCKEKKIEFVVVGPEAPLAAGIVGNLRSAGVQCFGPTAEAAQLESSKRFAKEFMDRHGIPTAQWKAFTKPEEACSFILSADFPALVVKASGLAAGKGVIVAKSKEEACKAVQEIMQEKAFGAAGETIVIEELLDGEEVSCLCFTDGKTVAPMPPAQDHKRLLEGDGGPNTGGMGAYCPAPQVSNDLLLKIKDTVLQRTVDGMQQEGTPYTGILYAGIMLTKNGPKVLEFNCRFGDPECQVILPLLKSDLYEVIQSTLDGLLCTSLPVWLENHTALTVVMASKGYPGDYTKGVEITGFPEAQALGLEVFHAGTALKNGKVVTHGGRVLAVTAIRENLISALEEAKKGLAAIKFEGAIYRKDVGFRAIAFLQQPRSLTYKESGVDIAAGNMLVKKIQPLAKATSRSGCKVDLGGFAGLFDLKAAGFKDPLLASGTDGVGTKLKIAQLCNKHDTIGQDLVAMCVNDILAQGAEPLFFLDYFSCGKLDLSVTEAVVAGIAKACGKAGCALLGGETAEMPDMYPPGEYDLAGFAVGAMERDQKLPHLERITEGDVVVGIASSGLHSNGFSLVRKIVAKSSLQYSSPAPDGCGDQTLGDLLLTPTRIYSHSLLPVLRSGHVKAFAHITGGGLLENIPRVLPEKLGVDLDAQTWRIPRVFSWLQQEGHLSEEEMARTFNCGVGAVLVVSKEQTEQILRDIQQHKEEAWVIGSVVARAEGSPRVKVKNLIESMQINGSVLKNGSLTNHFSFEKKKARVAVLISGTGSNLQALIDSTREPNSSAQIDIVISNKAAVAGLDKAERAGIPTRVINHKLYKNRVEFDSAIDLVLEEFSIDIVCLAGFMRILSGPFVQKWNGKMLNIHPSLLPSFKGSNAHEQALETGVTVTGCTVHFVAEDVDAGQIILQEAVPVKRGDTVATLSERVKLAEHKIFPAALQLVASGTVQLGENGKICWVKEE

Nc1nc2[nH]c(CCNc3ccc(C(=O)N[C@@H](CCC(=O)O)C(=O)O)cc3)cc2c(=O)[nH]1
Ki [1]: 850 nM
Activity [2]: Non-Toxic
inhibition [3]: 40 to 60%
IC50 [4]: > 1000 nM
IC50 [5]: > 1000 nM
IC50 (IGROV-1 [6]): 872 nM
inhibition [7]: 80 to 90%
inhibition [8]: 60 to 110%
LCK (IGROV-1 [9]): 2.3
inhibition [10]: inactive
inhibition [11]: Active
IC50 (KB): 666 nM
IC50 (IGROV-1 [12]): 2.7 nM
IC50 [13]: 2.64 nM
